Wnt bcat act: activators of Wnt/beta-catenin signaling; Wnt/beta-catenin reporter cell assay, activator, plate reader; activation, % at 9.35 µM; actives 1.2% (n = 300,000); AID 743398; in the data active = activation above about 30%, passing the limit was not always enough; inconclusive = no clear call, values can overlap the other calls
PGC1a acetyl inh: lowers PGC1a acetylation signal in U2OS cells; inhibition, % at 15.6 µM; AlphaScreen anti-acetyl-lysine; with virally co-expressed GCN5 acetyltransferase; actives 0.17% (n = 350,000);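 active = every replicate shows inhibition of at least 40%; inconclusive = mean inhibition at least 40% but some replicate below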
Cneo AK release: Cryptococcus neoformans lysis via adenylate kinase release | lysis activity, % at 15 µM | actives 0.2% (n = 360,000) | AID 651654 | C. neoformans lysis, adenylate kinase release luminescence, 4 h; normalised: neutral wells 0, clomiphene wells 100;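 active = mean lysis activity across replicates of at least 80%, whatever share of replicates individually reach that level; inactive = mean lysis activity below 80%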
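Material – Cryptococcus neoformans yeast cells · Quantity – 5 × 10^6 yeast cells/mL · Buffer or medium – YPD medium · Compound – single dose · Timing – 4 h static compound exposure, 37 °C, read 1 h post-reagent · Signal – adenylate kinase release luminescence · Read-out basis – lysis from increased AK signal · Benchmarks – Clomiphene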
MITF TRPM1 HTS: MITF TRPM1 promoter activation in melanoma cells | activation, % at 12.5 µM | SK-MEL-5 TRPM1-promoter luciferase, 24 h; % of positive control, neutral wells = 0 | AID 588334 | actives 0.75% (n = 300,000);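 active = mean activation of at least 80% with every replicate also reaching 80%; inconclusive = mean reaches 80% but some replicate falls short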
A number is an active result; . = inactive; ? = inconclusive; / = no result given; ! = a repeat was not active. Sampled rows, rich in hits. Any-hit rate of the full collection: about 1.5%.

SMILES	Wnt bcat act	PGC1a acetyl inh	Cneo AK release	MITF TRPM1 HTS
O=C(c1cc2cc(Cl)ccc2o1)N1CCCCCC1	.	/	.	129.8
COc1ccc(C(=O)/C=C/c2cn(CN3CCN(C)CC3)c3ccccc23)cc1	/	.	.	95.0
O=C(O)c1ccc(/C=C(\c2nc3ccccc3[nH]2)c2nc3ccccc3s2)cc1	42	.	.	.
Cc1ccc(-c2csc(NC(=O)c3cccc(C)c3)c2C(=O)O)cc1	40.2	.	.	/
O=C(C[C@H]1C[C@@H]2c3cc(NC(=O)c4cccnc4)ccc3O[C@@H]2[C@@H](CO)O1)NCCc1ccccc1	/	.	81	/
O=C(CSc1nnc([C@@H]2CCCN2)o1)c1ccc(Cl)cc1	37.4	.	.	.
Cc1cc(-c2ccccc2)nc(-c2ccccc2)c1C	.	/	.	.
O=C(C[C@@H]1CC[C@H](NC(=O)C2CCC2)[C@H](CO)O1)NC1CCCCC1	/	.	.	/
Cc1ccc(-c2nc(-c3ccncc3)no2)cc1Cl	.	.	.	/
Cc1cc(C(=O)Nc2cccc3c2O[C@H](CN(C)CC2CC2)[C@@H](C)CN([C@@H](C)CO)C3=O)n(C)n1	/	.	.	/
CCCNC(=O)C[C@@H]1CC[C@@H]2[C@H](COc3ccc(NC(=O)CCC)cc3C(=O)N2C)O1	/	.	110	/
O=C(Nc1cccc(F)c1)N[C@H]1CC[C@H](CCNS(=O)(=O)c2cccc(Cl)c2)O[C@@H]1CO	/	.	105	/
CC(=O)Nc1ccc2c(c1)ncn2-c1ccc(C)cc1	43	/	/	.
c1coc(-c2nn3c(-c4ccco4)nnc3s2)c1	/	.	.	/
C[C@@H]1CN([C@H](C)CO)C(=O)c2cc(C#Cc3ccccc3F)cnc2O[C@H]1CN(C)S(C)(=O)=O	/	.	.	/
CC(C)CC#Cc1ccc2c(c1)O[C@H](CN(C)C(=O)C1CCC1)[C@H](C)CN([C@@H](C)CO)S2(=O)=O	/	.	.	/
COCC(=O)N1CC2(CN(Cc3nccs3)C2)c2c(n(C)c3cc(OC)ccc23)[C@@H]1CO	/	.	/	/
O=C1Nc2ccccc2S/C1=C/c1cccs1	34.0	.	.	/
Cc1nc2cc(OCc3cc(C(=O)NC(C)c4cnn(C)c4)no3)ccc2s1 (configuration not stated)	.	/	.	.
CC(=O)c1cccc(NC(=S)NC(=O)c2cccc(C)c2)c1	.	.	.	109
C[C@@H]1CN([C@@H](C)CO)C(=O)CCCn2cc(nn2)CO[C@@H]1CN(C)Cc1ccc2c(c1)OCO2	/	.	114	/
N#Cc1ccc(-c2ccc3c(c2)[C@H]2[C@H](CCN2C(=O)Cc2ccccc2)[C@@H](CO)N3)cc1	/	.	95	/
C[C@@H]1CN([C@H](C)CO)S(=O)(=O)c2ccc(-c3ccc(C(=O)N(C)C)cc3)cc2O[C@H]1CN(C)C(=O)Cc1ccccn1	.	.	93!	/
Cc1ccc(NC(=O)c2ccc(OCC3CCCO3)cc2)cc1Cl (configuration not stated)	42	/	.	/
Cc1cccc(-c2ccc3ncnc(NCc4cccs4)c3c2)c1	.	.	.	.
SMILES	Wnt bcat act	PGC1a acetyl inh	Cneo AK release	MITF TRPM1 HTS
CC12CC3CC(C)(C1)CC(C(=O)NC(=S)N1CCCCC1)(C3)C2	.	/	111	.
COc1cc(CNc2ccc3[nH]c(=O)[nH]c3c2)ccc1OCc1ccc(C)cc1	44.2	.	.	.
CCOC(=O)c1cccc(-c2c(-c3ccccc3)ncc3cc(OC)c(OC)cc23)c1	.	/	.	97.4
O=C(C[C@@H]1C[C@H]2c3cc(NC(=O)Nc4ccccc4)ccc3O[C@H]2[C@H](CO)O1)NCc1ccccn1	/	.	.	/
Nc1[nH]n(-c2ccccc2)c(=O)c1N=Nc1ccccc1[N+](=O)[O-]	61	.	.	128
C[C@H]1CN([C@@H](C)CO)C(=O)c2cc(NS(=O)(=O)c3ccc(Cl)cc3)ccc2O[C@@H]1CN(C)CC1CC1	/	.	.	/
C[C@H](CO)N1C[C@H](C)[C@H](CN(C)C(=O)NC2CCCCC2)Oc2ccc(NS(C)(=O)=O)cc2C1=O	/	.	.	/
O=C(CN1CCOCC1)N[C@@H]1CC[C@@H](CCNC(=O)C2CCC2)O[C@@H]1CO	/	.	98	/
COc1ccc(CCNC(=O)CCSCc2ccccc2F)cc1OC	.	.	.	.
COc1ccc(C2=NNC(=O)C2(C)Br)cc1 (configuration not stated)	51	/	/	.
COc1cnn(-c2ccccc2)c(=O)c1OC	50	.	/	/
O=C(C[C@@H]1CC[C@@H]2[C@H](COC[C@@H](O)CN2Cc2cccc(C(F)(F)F)c2)O1)NCc1ccc(Cl)cc1	/	.	.	/
CNC[C@@H]1OCCCC[C@H](C)Oc2ccc(NC(=O)Nc3ccccc3)cc2C(=O)N([C@H](C)CO)C[C@@H]1C	/	.	/	/
Oc1ccc(-c2cn3ccccc3n2)cc1	38.5	.	/	.
O=c1cc(-c2ccc(O)c(O)c2)oc2cc(O)cc(O)c12	.	/	.	100.9
CCOC(=O)C1(Cc2cccc(OC)c2)CCCN(C(=O)c2cc(CC(C)C)[nH]n2)C1 (configuration not stated)	.	.	.	.
COc1ccc(NC(=O)Nc2ccc3c(c2)C(=O)N([C@H](C)CO)C[C@H](C)[C@H](CN(C)C(=O)Nc2cccc4ccccc24)O3)cc1	/	.	.	/
COC(=O)c1cc(Nc2cc(C)c3c(O)cccc3n2)cc(C(=O)OC)c1	.	.	/	.
COc1ccccc1-c1ccc(NC2CCCCC2)nn1	/	/	/	83.2
COc1ccc(C#Cc2ccc3c(c2)O[C@@H](CN(C)C(=O)c2ccccn2)[C@@H](C)CN([C@@H](C)CO)S3(=O)=O)cc1	/	/	.	/
COc1cccc(-c2ccc([C@@H]3[C@@H](CO)N4C(=O)CN(C(=O)C5CCC5)C[C@@H]34)cc2)c1	/	.	/	/
COC(=O)c1ccc(Nc2cc(C)nc3ccccc23)cc1	48	.	.	/
c1ccc(-c2cn(CC3CCCCC3)nn2)cc1	32	.	.	.
C/C=C/c1ccccc1[C@@H]1[C@@H](C#N)N(S(=O)(=O)c2cccc(F)c2)[C@H]1CO	/	.	/	/
Cc1cc(C)c(C#N)c(SCc2nnc(-c3ccccc3[N+](=O)[O-])o2)n1	75	.	/	.
SMILES	Wnt bcat act	PGC1a acetyl inh	Cneo AK release	MITF TRPM1 HTS
COc1ccc(-c2csc(-n3cccn3)n2)cc1	33	/	/	?
CCOC(=O)c1sc2nc(C)nc(NCCc3ccccn3)c2c1C	.	/	/	.
CSc1ccccc1OCc1cc(C(=O)NCc2ccc(C)s2)no1	.	.	.	.
Clc1ccc(/C=N/N2CCCCC2)cc1	32.7	/	/	93.6
Fc1ccccc1C1CC(c2ccco2)=Nc2ccccc2S1 (configuration not stated)	34.9	.	/	.
Cc1cccc(Nc2nc(-c3ccc(O)c(O)c3)cs2)n1	.	/	.	/
Cc1ccc(S(=O)(=O)N(C)C[C@@H]2Oc3c(NC(=O)c4nc5ccccc5s4)cccc3C(=O)N([C@@H](C)CO)C[C@H]2C)cc1	/	.	.	/
O=C(c1cnccn1)N1CC(=O)N2[C@H](C1)[C@@H](c1ccc(C#CC3CC3)cc1)[C@@H]2CO	/	.	/	/
CN(C)/C=C/C(=O)/C=C/c1ccc(Cl)cc1	71	.	/	.
CCCC(=O)Nc1ccc(NC(=O)c2ccco2)c(OC)c1	.	.	.	88
O=C([C@H]1[C@H](CO)[C@H]2Cn3c(cccc3=O)[C@@H]1N2Cc1cccc(Cl)c1)N1CCCCC1	/	/	.	/
Cc1cc(C)nc(NC(=O)c2cc3ccccc3o2)n1	.	.	.	.
C[C@@H]1CN([C@H](C)CO)C(=O)Cc2cc(NC(=O)CCN3CCOCC3)ccc2O[C@@H]1CN(C)Cc1ccc(-c2ccccc2)cc1	/	.	/	/
Cc1ccc(-c2nnn(CC(=O)N(CC(=O)NCC3CCCO3)c3ccc(F)c(Cl)c3)n2)o1 (configuration not stated)	/	/	/	.
COc1ccccc1C(=O)N1C[C@@H]2[C@H](c3ccccc31)[C@@H](CO)N2C(=O)C1CCCCC1	/	.	.	/
COc1ccc(-c2cc(C(=O)Nc3ccccc3)on2)cc1	.	.	/	101
